ChEMBL document CHEMBL5653630, “Activation of the p53-MDM4 regulatory axis defines the anti-tumour response to PRMT5 inhibition through its role in regulating cellular splicing” (Sci Rep, 2018)

Tests used:
JeKo-1 = experiment: Antiproliferative activity against human JeKo-1 cells assessed as cell growth inhibition incubated for 6 days by celltiter-glo assay; type: functional; settings: JeKo-1, 144 h, time 6 day
How it was run: (§1)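 Cells seeded in 384-well plates at an optimized density and held 24 h. Day 0: treated in duplicate with a 20-point two-fold series (top dose ≤29 μM, ≤0.15% DMSO) and incubated 6 days. CellTiter-Glo luminescence read at Day 0 and Day 6. Four-parameter fit. gIC50 = midpoint of the growth window between DMSO and T0. Curves required ≥1.5 population doublings.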

UMUC3 = experiment: Antiproliferative activity against human UMUC3 cells assessed as cell growth inhibition incubated for 6 days by celltiter-glo assay; type: functional; settings: UMUC3, 144 h, time 6 day; how it was run: as §1
HT-1376 = experiment: Antiproliferative activity against human HT-1376 cells assessed as cell growth inhibition incubated for 6 days by celltiter-glo assay; type: functional; settings: HT-1376, 144 h, time 6 day
How it was run: (§2)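 Cells were seeded in 384-well plates and incubated 24 h, then treated in duplicate with a 20-point, 2-fold dilution series (top dose ≤29 μM, ≤0.15% DMSO) for 6 days. CellTiter-Glo luminescence was read on day 0 and day 6. A 4-parameter fit was used, and curves needed at least 1.5 population doublings. gIC50 is the midpoint of the growth window between DMSO and T0.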

SUD4 = experiment: Antiproliferative activity against human SU-DHL-4 cells assessed as cell growth inhibition incubated for 6 days by celltiter-glo assay; type: functional; settings: SU-DHL-4, 144 h, time 6 day; how it was run: as §1
RCK8 = experiment: Antiproliferative activity against human RCK8 cells assessed as cell growth inhibition incubated for 6 days by celltiter-glo assay; type: functional; settings: RCK8, 144 h, time 6 day; how it was run: as §1
MDA-MB-231 = experiment: Antiproliferative activity against human MDA-MB-231 cells assessed as cell growth inhibition incubated for 6 days by celltiter-glo assay; type: functional; settings: MDA-MB-231, 144 h, time 6 day; how it was run: as §1
RL = experiment: Antiproliferative activity against human RL cells assessed as cell growth inhibition incubated for 6 days by celltiter-glo assay; type: functional; settings: 144 h, time 6 day; how it was run: as §1
SF-295 = experiment: Antiproliferative activity against human SF-295 cells assessed as cell growth inhibition incubated for 6 days by celltiter-glo assay; type: functional; settings: SF-295, 144 h, time 6 day; how it was run: as §1
LP-1 = experiment: Antiproliferative activity against human LP-1 cells assessed as cell growth inhibition incubated for 6 days by celltiter-glo assay; type: functional; settings: LP-1, 144 h, time 6 day; how it was run: as §1
5637 = experiment: Antiproliferative activity against human 5637 cells assessed as cell growth inhibition incubated for 6 days by celltiter-glo assay; type: functional; settings: Homo sapiens, 5637, 144 h; time 6 day
How it was run: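 Cells seeded in 384-well plates and held 24 h, then treated in duplicate with a 20-point two-fold dilution series (≤29 μM top dose, ≤0.15% DMSO) for 6 days. CellTiter-Glo luminescence read on Day 0 and Day 6. 4-parameter fit; curves QC'd for population doubling ≥1.5. gIC50 = concentration at the midpoint between the DMSO and T0 values.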

HCC70 = experiment: Antiproliferative activity against human HCC70 cells assessed as cell growth inhibition incubated for 6 days by celltiter-glo assay; type: functional; settings: HCC70, 144 h, time 6 day; how it was run: as §2
U2932 = experiment: Antiproliferative activity against human U2932 cells assessed as cell growth inhibition incubated for 6 days by celltiter-glo assay; type: functional; settings: U2932, 144 h, time 6 day; how it was run: as §1
NU-DHL-1 = experiment: Antiproliferative activity against human NU-DHL-1 cells assessed as cell growth inhibition incubated for 6 days by celltiter-glo assay; type: functional; settings: NU-DHL-1, 144 h, time 6 day; how it was run: as §1
NCI-H526 = experiment: Antiproliferative activity against human NCI-H526 cells assessed as cell growth inhibition incubated for 6 days by celltiter-glo assay; type: functional; settings: NCI-H526, 144 h, time 6 day; how it was run: as §1
SK-BR-3 = experiment: Antiproliferative activity against human SK-BR-3 cells assessed as cell growth inhibition incubated for 6 days by celltiter-glo assay; type: functional; settings: SK-BR-3, 144 h, time 6 day; how it was run: as §1
[1] = Antiproliferative activity against human MINO cells assessed as cell growth inhibition incubated for 6 days by celltiter-glo assay; type: functional; settings: 144 h, time 6 day; how it was run: as §1
WSU-NHL = experiment: Antiproliferative activity against human WSU-NHL cells assessed as cell growth inhibition incubated for 6 days by celltiter-glo assay; type: functional; settings: 144 h, time 6 day; how it was run: as §1
Maver1 = experiment: Antiproliferative activity against human MAVER-1 cells assessed as cell growth inhibition incubated for 6 days by celltiter-glo assay; type: functional; settings: Maver1, 144 h, time 6 day; how it was run: as §1
[2] = Antiproliferative activity against human PER-624 cells assessed as cell growth inhibition incubated for 6 days by celltiter-glo assay; type: functional; settings: PER-624, 144 h, time 6 day; how it was run: as §1
LN-229 = experiment: Antiproliferative activity against human LN-229 cells assessed as cell growth inhibition incubated for 6 days by celltiter-glo assay; type: functional; settings: LN-229, 144 h, time 6 day; how it was run: as §1
SF-539 = experiment: Antiproliferative activity against human SF-539 cells assessed as cell growth inhibition incubated for 6 days by celltiter-glo assay; type: functional; settings: SF-539, 144 h, time 6 day; how it was run: as §1
ZR-75-1 = experiment: Antiproliferative activity against human ZR-75-1 cells assessed as cell growth inhibition incubated for 6 days by celltiter-glo assay; type: functional; settings: ZR-75-1, 144 h, time 6 day; how it was run: as §1
U-2940 = experiment: Antiproliferative activity against human U-2940 cells assessed as cell growth inhibition incubated for 6 days by celltiter-glo assay; type: functional; settings: U-2940, 144 h, time 6 day; how it was run: as §1
U-87 MG = experiment: Antiproliferative activity against human U-87 MG cells assessed as cell growth inhibition incubated for 6 days by celltiter-glo assay; type: functional, U-87MG ATCC; settings: 144 h, time 6 day; how it was run: as §1
WSUDLCL2 = experiment: Antiproliferative activity against human WSUDLCL2 cells assessed as cell growth inhibition incubated for 6 days by celltiter-glo assay; type: functional; settings: WSUDLCL2, 144 h, time 6 day; how it was run: as §1
[3] = Antiproliferative activity against human PER-704 cells assessed as cell growth inhibition incubated for 6 days by celltiter-glo assay; type: functional; settings: PER-704, 144 h, time 6 day; how it was run: as §1
SU-DHL-8 = experiment: Antiproliferative activity against human SU-DHL-8 cells assessed as cell growth inhibition incubated for 6 days by celltiter-glo assay; type: functional; settings: SU-DHL-8, 144 h, time 6 day; how it was run: as §1
SW780 = experiment: Antiproliferative activity against human SW780 cells assessed as cell growth inhibition incubated for 6 days by celltiter-glo assay; type: functional; settings: SW780, 144 h, time 6 day; how it was run: as §1
J82 = experiment: Antiproliferative activity against human J82 cells assessed as cell growth inhibition incubated for 6 days by celltiter-glo assay; type: functional; settings: J82, 144 h, time 6 day; how it was run: as §1
Rec1 = experiment: Antiproliferative activity against human REC1 cells assessed as cell growth inhibition incubated for 6 days by celltiter-glo assay; type: functional; settings: Rec1, 144 h, time 6 day; how it was run: as §1
Pfeiffer = experiment: Antiproliferative activity against human Pfeiffer cells assessed as cell growth inhibition incubated for 6 days by celltiter-glo assay; type: functional; settings: 144 h, time 6 day; how it was run: as §1
MDA-MB-453 = experiment: Antiproliferative activity against human MDA-MB-453 cells assessed as cell growth inhibition incubated for 6 days by celltiter-glo assay; type: functional; settings: MDA-MB-453, 144 h, time 6 day; how it was run: as §1
SU-DHL-16 = experiment: Antiproliferative activity against human SU-DHL-16 cells assessed as cell growth inhibition incubated for 6 days by celltiter-glo assay; type: functional; settings: SU-DHL-16, 144 h, time 6 day; how it was run: as §1
SU-DHL-6 = experiment: Antiproliferative activity against human SU-DHL-6 cells assessed as cell growth inhibition incubated for 6 days by celltiter-glo assay; type: functional; settings: SU-DHL-6, 144 h, time 6 day; how it was run: as §1

SMILES	GI50 (JeKo-1) [nM]	GI50 (UMUC3) [nM]	GI50 (HT-1376) [nM]	GI50 (SUD4) [nM]	GI50 (RCK8) [nM]	GI50 (MDA-MB-231) [nM]	GI50 (RL) [nM]	GI50 (SF-295) [nM]	GI50 (LP-1) [nM]	GI50 5637 [nM]	GI50 (HCC70) [nM]	GI50 (U2932) [nM]	GI50 (NU-DHL-1) [nM]	GI50 (NCI-H526) [nM]	GI50 (SK-BR-3) [nM]	GI50 [1] [nM]	GI50 (WSU-NHL) [nM]	GI50 (Maver1) [nM]	GI50 [2] [nM]	GI50 (LN-229) [nM]	other results
O=C(NC[C@H](O)CN1CCc2ccccc2C1)c1ccnc(NC2CCC2)c1	6190	19200	13100	571	2110	2930	1430	9840	975	143	522	336	101	138	131	536	76	133	526	1150	GI50 (SF-539): 75 nM; GI50 (ZR-75-1): 2620 nM; GI50 (U-2940): 2350 nM; GI50 (U-87 MG): 127 nM; GI50 (WSUDLCL2): 651 nM; GI50 [3]: 375 nM; GI50 (SU-DHL-8): 1220 nM; GI50 (SW780): 451 nM; GI50 (J82): 20900 nM; GI50 (Rec1): 1990 nM; GI50 (Pfeiffer): 352 nM; GI50 (MDA-MB-453): 343 nM; GI50 (SU-DHL-16): 124 nM; GI50 (SU-DHL-6): 13 nM
CC(=O)N1CCC(Nc2cc(C(=O)NC[C@H](O)CN3CCc4ccccc4C3)ncn2)CC1 [PEMRAMETOSTAT]	5400	29300	17600	492	529	544	14	24700	1940	69	130	53	333	275	73	130	8	85	524	254	GI50 (SF-539): 61 nM; GI50 (ZR-75-1): 11000 nM; GI50 (U-2940): 10200 nM; GI50 (U-87 MG): 40 nM; GI50 (WSUDLCL2): 82 nM; GI50 [3]: 658 nM; GI50 (SU-DHL-8): 53 nM; GI50 (SW780): 290 nM; GI50 (J82): 29300 nM; GI50 (Rec1): 2110 nM; GI50 (Pfeiffer): 421 nM; GI50 (MDA-MB-453): 29 nM; GI50 (SU-DHL-16): 99 nM; GI50 (SU-DHL-6): 4 nM
